This is an account of results in ChEMBL document CHEMBL4814016, “Balancing potency and basicity by incorporating fluoropyridine moieties: Discovery of a 1-amino-3,4-dihydro-2,6-naphthyridine BACE1 inhibitor that affords robust and sustained central Aβ reduction” (Eur J Med Chem, 2021).

The nature of series [1]: Dissociation constant, pKa of compound by capillary electrophoresis. The format is physicochemical. In short, it runs like this: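 pKa measured by capillary electrophoresis.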
Series [2] concerns the target T1, Beta-secretase 1 (Homo sapiens, UniProt P56817). Nature of the series: Inhibition of BACE1 in human SH-SY5Y cells expressing APP assessed as reduction in Abeta40 by HTRF assay. The format is cell-based. In short, it runs like this:
(§1)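 The figures are means of at least two determinations. BACE1 activity was measured with a biochemical HTRF assay on an APP-derived peptide substrate. In the cellular assay, secreted Aβ40 from SH-SY5Y neuroblastoma cells transfected with human APP was measured by HTRF, and the IC50 derived from it.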
Background: Time-resolved FRET reads energy transfer from a long-lived donor to a nearby acceptor.

The target of a further series is hERG (KCNH2) (Homo sapiens, UniProt Q12809). In words: Inhibition of human ERG at 5 uM by automated patch clamp assay relative to control. The method in brief:
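hERG inhibition measured at 5 µM with an automated patch clamp assay.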

The target in series [3] is T1, Beta-secretase 1. Nature of the series: Inhibition of BACE1 (unknown origin) by HTRF assay. The method in brief: as §1
The target of the next series is P-gp (MDR1, ABCB1) (Homo sapiens, UniProt P08183). Nature of the series: Substrate activity at P-gp (unknown origin) transfected in LLC-PK1 cells expressing human MDR1 gene assessed as efflux ratio. The format is ADME, cell-based.
Sequence of P-gp (MDR1, ABCB1) (P08183 whole entry): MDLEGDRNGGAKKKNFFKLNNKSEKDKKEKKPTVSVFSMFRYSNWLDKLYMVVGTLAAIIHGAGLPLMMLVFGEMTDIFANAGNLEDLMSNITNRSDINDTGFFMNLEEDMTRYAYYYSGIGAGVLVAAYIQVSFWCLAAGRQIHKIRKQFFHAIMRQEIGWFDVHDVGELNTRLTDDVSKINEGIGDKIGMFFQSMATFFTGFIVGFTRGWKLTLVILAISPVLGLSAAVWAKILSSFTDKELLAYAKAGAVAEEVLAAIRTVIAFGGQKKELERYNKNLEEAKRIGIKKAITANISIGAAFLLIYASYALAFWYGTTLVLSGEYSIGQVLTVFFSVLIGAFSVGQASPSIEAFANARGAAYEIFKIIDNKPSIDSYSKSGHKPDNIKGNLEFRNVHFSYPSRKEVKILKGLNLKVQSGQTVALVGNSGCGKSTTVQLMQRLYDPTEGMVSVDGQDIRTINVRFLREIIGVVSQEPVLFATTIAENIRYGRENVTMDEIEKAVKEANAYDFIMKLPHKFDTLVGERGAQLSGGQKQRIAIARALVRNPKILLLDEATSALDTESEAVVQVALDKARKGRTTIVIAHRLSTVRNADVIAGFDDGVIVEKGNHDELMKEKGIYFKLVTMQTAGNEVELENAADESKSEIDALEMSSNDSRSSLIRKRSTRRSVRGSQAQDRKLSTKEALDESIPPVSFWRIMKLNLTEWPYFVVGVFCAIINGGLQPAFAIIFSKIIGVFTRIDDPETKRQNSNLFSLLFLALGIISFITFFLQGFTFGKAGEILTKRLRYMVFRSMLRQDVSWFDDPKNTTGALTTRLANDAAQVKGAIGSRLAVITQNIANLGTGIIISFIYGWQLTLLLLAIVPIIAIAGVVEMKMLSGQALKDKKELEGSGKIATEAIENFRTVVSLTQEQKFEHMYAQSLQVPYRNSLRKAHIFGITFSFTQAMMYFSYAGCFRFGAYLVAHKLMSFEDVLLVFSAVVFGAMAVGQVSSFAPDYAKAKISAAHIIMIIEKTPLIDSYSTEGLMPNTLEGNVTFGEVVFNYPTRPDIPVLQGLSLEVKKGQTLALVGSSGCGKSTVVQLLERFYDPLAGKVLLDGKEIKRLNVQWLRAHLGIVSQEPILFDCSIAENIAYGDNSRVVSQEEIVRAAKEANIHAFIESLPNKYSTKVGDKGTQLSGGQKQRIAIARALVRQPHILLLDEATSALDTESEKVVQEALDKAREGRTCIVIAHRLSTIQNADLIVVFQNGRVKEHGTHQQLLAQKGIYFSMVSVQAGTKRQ
The nature of series [4]: Metabolic stability in rat liver microsomes assessed as parent compound remaining measured after 30 mins. The format is ADME, Microsome. To be noted: read-out: Stabilty. In short, it runs like this:
(§2)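 Parent compound remaining (%) measured after 30 min incubation in rat or dog liver microsomes.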
For orientation: Liver microsomes are a subcellular fraction often used to study metabolism.

Series [5] is described as follows: In vivo inhibition of amyloid beta in Beagle dog cerebrospinal fluid at 1 mg/kg, po measured after 10 hrs by ELISA. The class given is functional. To be noted: Canis lupus familiaris. The method in brief: (§3)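 Beagle dogs, n = 3, received 1 mg/kg orally as a 0.5% methylcellulose suspension. Total Aβ in CSF was measured by ELISA at 10 and 24 h and expressed as % reduction.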
Background: In an ELISA, binding on a coated surface is turned into a signal by an enzyme label.

Series [6] in a line: Ratio of drug level in Beagle dog cerebrospinal fluid after 24 hrs to IC50 for inhibition of BACE1 in human SH-SY5Y cells expressing APP assessed as reduction in Abeta40 by HTRF assay. The class given is cell-based. In short, it runs like this: (§4)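 CSF drug concentration in dogs dosed orally at 1 mg/kg (0.5% methylcellulose suspension) at 10 and 24 h, divided by the cellular Aβ40 HTRF IC50 from SH-SY5Y cells expressing human APP.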

Series [7] in a line: Cmax in Beagle dog at 1 mg/kg, po. To be noted: in vivo.
Series [8] can be described thus: Volume of distribution at steady state in rat at 0.5 mg/kg, iv. To be noted: in vivo, read-out: Vdss. The class given is ADME, organism-based. In short, it runs like this:
(§5)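 Single iv dose of 0.5 mg/kg in rats, n = 2. Total clearance and steady-state volume of distribution were taken from the plasma profile.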

Series [9] is described as follows: Drug concentration in Beagle dog cerebrospinal fluid at 1 mg/kg, po measured after 24 hrs. The format is ADME, organism-based, Canis lupus familiaris. To be noted: read-out: Ct. The method in brief: (§6)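 Beagle dogs, n = 3, were given 1 mg/kg orally as a suspension in 0.5% methylcellulose. Plasma and CSF drug concentrations were measured at 3, 7, 10 and 24 h. The CSF ratio is CSF concentration over unbound plasma concentration.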

The nature of series [10]: Tmax in Beagle dog at 1 mg/kg, po. To be noted: in vivo.
Series [11] in a line: Ratio of drug level in brain to plasma in rat at 0.5 mg/kg, iv. The class given is ADME, organism-based. The method in brief: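 Rats given 0.5 mg/kg iv, n = 2. Result is the total brain-to-plasma concentration ratio (Kp).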
A short description of series [12]: Plasma concentration in Beagle dog at 1 mg/kg, po measured after 7 hrs. The class given is ADME, organism-based, Canis lupus familiaris. The method in brief: as §6
The nature of series [13]: Ratio of drug level in Cerebrospinal fluid to plasma in Beagle dog at 1 mg/kg, po measured after 24 hrs. The class given is ADME, organism-based, Canis lupus familiaris, CSF/Plasma. The method in brief: as §6
A short description of series [14]: Clearance in rat at 0.5 mg/kg, iv. To be noted: in vivo. The class given is ADME, organism-based. The method in brief:
as §5

Series [15] can be described thus: AUC in rat at 1 mg/kg, po. To be noted: in vivo. The format is ADME, organism-based. On the set-up: dose 1 mg/kg. The method in brief:
(§7)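 Rats dosed orally at 1 mg/kg, n = 2. Plasma AUC, Cmax and Tmax were taken from the profile. Bioavailability was calculated against an iv dose of 0.5 mg/kg, n = 2.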

A short description of series [16]: Plasma concentration in Beagle dog at 1 mg/kg, po measured after 24 hrs. The class given is ADME, organism-based, Canis lupus familiaris. In short, it runs like this:
as §6

Series [17] can be described thus: Fraction unbound in Beagle dog serum. The format is ADME, cell-free, Canis lupus familiaris. In short, it runs like this: (§8)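 Fraction unbound measured in rat and dog serum.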
Series [18] can be described thus: Ratio of drug level in Beagle dog cerebrospinal fluid after 10 hrs to IC50 for inhibition of BACE1 in human SH-SY5Y cells expressing APP assessed as reduction in Abeta40 by HTRF assay. The class given is cell-based. The method in brief:
as §4

The nature of series [19]: Plasma concentration in Beagle dog at 1 mg/kg, po measured after 10 hrs. The class given is ADME, organism-based, Canis lupus familiaris. The method in brief: as §6
Series [20] can be described thus: Cmax in rat at 1 mg/kg, po. The class given is ADME, organism-based. On the set-up: route oral, dose 1 mg/kg. To be noted: in vivo. In short, it runs like this: as §7
The nature of series [21]: Oral bioavailability in rat at 1 mg/kg. The class given is ADME, organism-based. To be noted: in vivo. In short, it runs like this: as §7
Series [22] is described as follows: Metabolic stability in Beagle dog liver microsomes assessed as parent compound remaining measured after 30 mins. The format is ADME, Canis lupus familiaris, Microsome. To be noted: read-out: Stabilty. The method in brief: as §2
Series [23] is described as follows: AUC in Beagle dog at 1 mg/kg, po. To be noted: in vivo.
A short description of series [24]: Tmax in rat at 1 mg/kg, po. The class given is ADME, organism-based. To be noted: in vivo. In short, it runs like this:
as §7

Series [25] can be described thus: Drug concentration in Beagle dog cerebrospinal fluid at 1 mg/kg, po measured after 10 hrs. The class given is ADME, organism-based, Canis lupus familiaris. To be noted: read-out: Ct. The method in brief: as §6
The nature of series [26]: In vivo inhibition of amyloid beta in Beagle dog cerebrospinal fluid at 1 mg/kg, po measured after 24 hrs by ELISA. The class given is functional. To be noted: Canis lupus familiaris. The method in brief: as §3
Series [27] can be described thus: Fraction unbound in rat serum. The format is ADME, cell-free. In short, it runs like this: as §8
A short description of series [28]: Plasma concentration in Beagle dog at 1 mg/kg, po measured after 3 hrs. The class given is ADME, organism-based, Canis lupus familiaris. In short, it runs like this: as §6
Series [29] can be described thus: Ratio of drug level in Cerebrospinal fluid to plasma in Beagle dog at 1 mg/kg, po measured after 10 hrs. The class given is ADME, organism-based, Canis lupus familiaris, CSF/Plasma. In short, it runs like this:
as §6

Series [30] concerns the target T1, Beta-secretase 1. In words: Inhibition of BACE1 (unknown origin).

Sequence of hERG (KCNH2) (Q12809 whole entry): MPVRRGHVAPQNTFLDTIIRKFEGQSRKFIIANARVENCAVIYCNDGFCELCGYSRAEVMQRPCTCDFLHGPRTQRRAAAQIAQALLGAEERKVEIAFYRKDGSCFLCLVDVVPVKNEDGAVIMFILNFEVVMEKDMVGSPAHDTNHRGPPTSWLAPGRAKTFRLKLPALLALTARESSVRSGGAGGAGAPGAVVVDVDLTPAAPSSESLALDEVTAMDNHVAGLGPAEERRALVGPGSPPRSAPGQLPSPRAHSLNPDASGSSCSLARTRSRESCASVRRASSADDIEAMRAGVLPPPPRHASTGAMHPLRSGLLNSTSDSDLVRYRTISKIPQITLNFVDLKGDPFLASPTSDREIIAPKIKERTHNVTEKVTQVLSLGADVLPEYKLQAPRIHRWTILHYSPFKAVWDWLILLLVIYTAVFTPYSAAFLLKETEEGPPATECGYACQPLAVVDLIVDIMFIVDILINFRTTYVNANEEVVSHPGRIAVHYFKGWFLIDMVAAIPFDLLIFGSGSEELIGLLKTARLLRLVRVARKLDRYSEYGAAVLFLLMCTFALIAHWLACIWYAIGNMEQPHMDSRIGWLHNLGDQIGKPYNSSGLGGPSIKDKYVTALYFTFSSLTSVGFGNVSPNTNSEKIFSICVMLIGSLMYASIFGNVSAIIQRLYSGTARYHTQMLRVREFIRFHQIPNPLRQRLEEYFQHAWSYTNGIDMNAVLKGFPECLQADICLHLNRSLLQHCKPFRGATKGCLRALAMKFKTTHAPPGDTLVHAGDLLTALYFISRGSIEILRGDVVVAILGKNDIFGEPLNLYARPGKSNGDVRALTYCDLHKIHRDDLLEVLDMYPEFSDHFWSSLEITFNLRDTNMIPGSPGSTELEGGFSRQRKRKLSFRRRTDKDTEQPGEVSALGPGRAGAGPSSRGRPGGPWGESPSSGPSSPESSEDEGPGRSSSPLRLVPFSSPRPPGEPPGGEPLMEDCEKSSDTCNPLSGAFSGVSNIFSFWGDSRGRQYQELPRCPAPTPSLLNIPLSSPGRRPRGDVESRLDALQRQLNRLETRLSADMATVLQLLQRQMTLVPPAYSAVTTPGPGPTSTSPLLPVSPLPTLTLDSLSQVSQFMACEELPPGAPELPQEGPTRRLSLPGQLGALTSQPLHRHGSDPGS
T1 sequence (P56817 whole entry): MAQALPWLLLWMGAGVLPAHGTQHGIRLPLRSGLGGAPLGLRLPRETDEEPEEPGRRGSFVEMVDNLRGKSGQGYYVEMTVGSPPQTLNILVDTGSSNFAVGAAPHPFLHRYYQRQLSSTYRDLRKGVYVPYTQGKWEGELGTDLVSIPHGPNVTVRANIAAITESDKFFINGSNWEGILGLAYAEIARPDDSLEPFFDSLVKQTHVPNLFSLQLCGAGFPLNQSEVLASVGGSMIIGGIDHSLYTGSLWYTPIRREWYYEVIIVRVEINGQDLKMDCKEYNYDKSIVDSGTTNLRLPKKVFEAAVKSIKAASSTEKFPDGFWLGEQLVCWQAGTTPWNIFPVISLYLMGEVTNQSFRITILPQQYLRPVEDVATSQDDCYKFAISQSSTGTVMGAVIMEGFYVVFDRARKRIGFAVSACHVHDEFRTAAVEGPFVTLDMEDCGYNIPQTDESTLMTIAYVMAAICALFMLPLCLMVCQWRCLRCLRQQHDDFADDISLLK

In series [1], `CC1(c2cc(NC(=O)c3ccc(C#N)cn3)ccc2F)Cc2ncccc2C(N)=N1` (configuration not stated) returned a pKa of 9.4. Further, the IC50 at Beta-secretase 1 [2] came to 4.1 nM.
On hERG (KCNH2), `CC1(c2cc(NC(=O)c3ccc(C#N)cn3)ccc2F)Cc2cncc(F)c2C(N)=N1` (configuration not stated) gave an inhibition at 5 µM of 92%. The figures for the IC50 against Beta-secretase 1 [3] and on Beta-secretase 1 [2] were 118 nM and 11 nM, respectively. Also, the pKa in [1] was 7.3.
In turn, `CC1(c2cc(NC(=O)c3ccc(C#N)cn3)ccc2F)Cc2cnccc2C(N)=N1` (configuration not stated) yielded an inhibition at 5 µM at hERG (KCNH2) of 85%. The IC50 was 21 nM against Beta-secretase 1 [3] and 1.5 nM at Beta-secretase 1 [2]. The molecule also yielded a pKa in [1] of 9. On P-gp (MDR1, ABCB1), the efflux ratio amounted to 37.
In turn, `CC1(c2cc(NC(=O)c3ccc(C#N)cn3)ccc2F)Cc2c(F)cncc2C(N)=N1` (configuration not stated) showed an inhibition at 5 µM at hERG (KCNH2) of 72%. Also, the values for the IC50 on Beta-secretase 1 [3] and at Beta-secretase 1 [2] were 12 nM and 0.25 nM, respectively. The molecule further displayed a pKa in [1] of 7.6. For the same molecule, the efflux ratio at P-gp (MDR1, ABCB1) stood at 13.
As for `CC1(c2cc(NC(=O)c3ccc(C#N)cn3)ccc2F)Cc2c(ccnc2F)C(N)=N1` (configuration not stated), the IC50 on Beta-secretase 1 [3] worked out at 14 nM; on Beta-secretase 1 [2] it was 0.36 nM.
Consider `C[C@@]1(c2cc(NC(=O)c3ccc(C#N)cn3)ccc2F)Cc2c(ccnc2F)C(N)=N1`, for which the results for the remaining at 0.5 h in [4] and in series [22] were 22% and 93%, respectively. Also, the inhibition in vivo at 1 mg/kg was 49% in [5] and 47% in series [26]. Also, the Ratio in series [6] was determined as 3; in series [18], 3.3. The Cmax in series [7] was found to be 78 ng/mL; in [20], 9 ng/mL. Also, the Vd in series [8] was 14 L/kg. Besides, the inhibition at 5 µM against hERG (KCNH2) amounted to 88%. Further, the concentration at 24 h in series [9] came to 0.52 ng/mL; in series [16], 47 ng/mL. The IC50 against Beta-secretase 1 [3] was 9.1 nM; at Beta-secretase 1 [2], 0.41 nM. In [1], the pKa is 8.2. In addition, the Tmax in series [10] came out at 4.3 h; in [24], 4 h. The Kp in series [11] was determined as 0.28. Moreover, in series [12], the concentration at 7 h came to 65 ng/mL. Besides, the Kp at 24 h in [13] was determined as 0.083. The same molecule registered a clearance in series [14] of 45 mL/min/kg. The AUC in [15] came out at 122 ng·h/mL; in series [23] it was 3890 ng·h/mL. For the same molecule, the figures for the free fraction (fraction unbound) in [17] and in series [27] were 0.14 and 0.15, respectively. In addition, the concentration at 10 h in series [19] came out at 64 ng/mL; in series [25] it was 0.56 ng/mL. Further, the bioavailability in series [21] was found to be 33%. The molecule also had a concentration at 3 h in series [28] of 72 ng/mL. Moreover, the efflux ratio at P-gp (MDR1, ABCB1) amounted to 13. Further, in series [29], the Kp at 10 h amounted to 0.07.
For `CC1(c2cc(NC(=O)c3ccc(C#N)cn3)ccc2F)Cc2ccncc2C(N)=N1` (configuration not stated), on hERG (KCNH2), the inhibition at 5 µM was determined as 83%. Also, the IC50 on Beta-secretase 1 [3] came to 8.1 nM; at Beta-secretase 1 [2], 1.3 nM. The molecule further yielded a pKa in series [1] of 9.5.
The molecule `CC1(c2cc(NC(=O)c3ccc(C#N)cn3)ccc2F)N=C(N)c2ccccc2O1` (configuration not stated) came in with an IC50 against Beta-secretase 1 [30] of 82 nM.
In the case of `CC1(c2cc(NC(=O)c3ccc(C#N)cn3)ccc2F)Cc2cccnc2C(N)=N1` (configuration not stated), the values for the IC50 on Beta-secretase 1 [3] and at Beta-secretase 1 [2] were 394 nM and 26 nM, respectively. Also, the pKa in [1] worked out at 9.8.

One may read the pKa as the pH at which an ionisable group is half protonated. One may read the IC50 as the concentration needed to halve the response being measured. The term inhibition denotes how much of the control response was suppressed. A lower inhibition goes with little suppression. The term efflux ratio denotes a quotient of directional permeabilities that is used to spot active efflux. The inhibition in vivo is the change of the read-out against control, counted positive when it falls. The low end stands for a response near the control, the high end for a response far below the control. By Cmax is commonly meant the highest concentration seen after dosing. For orientation: Tmax means the time at which the peak concentration occurs. As usually defined, the Kp is the ratio of the level in a tissue or fluid to that in plasma or blood. One may read the clearance as the volume of plasma or blood freed of the substance per unit of time. Low readings indicate a low capacity for elimination, high ones a high capacity for elimination. For orientation: AUC means concentration integrated over time. In general, fraction unbound refers to the share of the substance not bound to proteins or other matrix. In general, bioavailability refers to dose-corrected exposure relative to a reference, in per cent. Low readings indicate poor availability, high ones good availability.
